Assay results of several laboratories.
Compare with care: the assays were run in different laboratories.
Target: Muscarinic acetylcholine receptor M3 (CHRM3, Homo sapiens, UniProt P20309)
Concentration: 10 µM

| Compound | assay | inhibition [%] |
| --- | --- | --- |
| Cc1ccccc1Oc1cc(-n2c(=O)cc(C(F)(F)F)[nH]c2=O)c2ccccc2c1Cl | ligand displacement | -16.2 |
| CCN(CC)CCCC[C@H](NC(=O)[C@H](CC(C)C)NC(=O)[C@H](C)NC(=O)[C@H](Cc1ccccc1)NC(=O)c1ccc(C(C)(C)C)cc1)C(=O)N[C@@H](CO)C(=O)OC | ligand displacement, radioligand | 7 |
| CCC(=NO)C(C)=Cc1ccc(F)c(C)c1 | ligand displacement | -5.75 |
| COCc1c(-c2cc3cc(C)cc(OC)c3s2)c2c(N)ncnn2c1CN1CCNC(=O)C1 | ligand displacement, radioligand | 0 |
| C[C@H](C(=O)N[C@H]1COc2ccccc2[C@@H]1S(C)(=O)=O)c1ccc(F)cc1 | cell-free assay | 12 |
| CN1CC[C@@]2(C)c3cc(OC(=O)Nc4ccccc4)ccc3N(C)[C@@H]12 | ligand displacement, radioligand | 3.1 |
| Clc1ccc2c(C3CCN(CCc4c[nH]c5ccccc45)CC3)c[nH]c2c1 | ligand displacement, radioligand | 61 |
| CC(C)N1CCC[C@H]1CNC(=O)c1cn(C2CCCC2)c(=O)c2c1c1ccccc1n2C | ligand displacement, radioligand | 12 |
| c1ccc(C(NCCNC(c2ccccc2)c2ccccc2)c2ccccc2)cc1 | cell-free assay | 11 |
| COc1ccc(C(=O)NCc2cc(C(C)C)no2)cc1OC1CCN(C)CC1 | ligand displacement, radioligand | 26 |
